# Hits are enriched below; roughly 4.1% of the tested compounds scored in any of these assays.
# UPR XBP1 act: activators of adaptive arm of unfolded protein response (XBP1) | actives 0.33% (n = 330,000) | CHO-XBP1 luciferase reporter, IRE1-XBP1 UPR activation, luminescence; percent of tunicamycin response, DMSO as zero | activation, % at 20 µM | AID 463104;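 active means versus positive control, 20 µM dose yields 30% or more activation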;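 further: 100% = tunicamycin at 10 µg/mL and 0% = DMSO only wells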
#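 Signal: luciferase luminescence; Assay system: CHO-XBP1 luciferase reporter cells; Amount: one thousand reporter cells per well; Dosing: 20 µM single concentration, DMSO 1%; Benchmarks: high control tunicamycin 10 µg/mL final, low control DMSO vehicle only; Schedule: 6 h compound exposure at 37 °C, 5% CO2; Evaluation: percent activation relative to tunicamycin reference.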
# Mdm2-MdmX inh: human Mdm2/MdmX binding inhibition. O15151+Q00987. SaOS-2 split-luciferase Mdm2/MdmX complementation, luminescence. inhibition, % at 8 µM. actives 3% (n = 330,000). AID 485346;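 active means inhibition of at least 50% at 8 µM in the primary screen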
# UBC13 polyUb: human UBC13 polyubiquitination inhibition; P61088; UBC13 polyubiquitin chain formation, TR-FRET; inhibition, % at 20 µM; actives 0.47% (n = 330,000); AID 485273; in the data active means inhibition above about 45%, passing the limit was not always enough
# CHOP UPR activ: apoptotic UPR (CHOP) activation; CHO-CHOP luciferase reporter, luminescence; percent of tunicamycin response over DMSO baseline; activation, % at 10 µM; actives 0.34% (n = 330,000); AID 449763;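 active means at 10 µM dose, activation of 40% or more, normalized to positive control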;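 further: 100% = tunicamycin at 10 µg/mL and 0% = DMSO alone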
#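 Material: CHO-CHOP cells, stable luciferase reporter of PERK-eIF2a-CHOP signalling; quantity: 500 reporter cells seeded per well; buffer or medium: F12 medium containing 10% fetal bovine serum; compound: one dose, 10 µM in 0.5% DMSO; incubation: 6 h compound treatment, 37 °C; measured by: Steady-Glo luciferase luminescence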
# Apaf-1 inh: inhibitors of human Apaf-1 apoptosome; actives 0.71% (n = 330,000); AID 489030; reconstituted apoptosome caspase-3 activity, DEVD-Rh110 fluorescence; O14727; inhibition, % at 20 µM; active means inhibition of at least 40% at 20 µM;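 further: plate controls were DMSO wells for no effect and DEVD-CHO caspase inhibitor wells for full effect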
# Target sequence (O14727 whole entry, looked up): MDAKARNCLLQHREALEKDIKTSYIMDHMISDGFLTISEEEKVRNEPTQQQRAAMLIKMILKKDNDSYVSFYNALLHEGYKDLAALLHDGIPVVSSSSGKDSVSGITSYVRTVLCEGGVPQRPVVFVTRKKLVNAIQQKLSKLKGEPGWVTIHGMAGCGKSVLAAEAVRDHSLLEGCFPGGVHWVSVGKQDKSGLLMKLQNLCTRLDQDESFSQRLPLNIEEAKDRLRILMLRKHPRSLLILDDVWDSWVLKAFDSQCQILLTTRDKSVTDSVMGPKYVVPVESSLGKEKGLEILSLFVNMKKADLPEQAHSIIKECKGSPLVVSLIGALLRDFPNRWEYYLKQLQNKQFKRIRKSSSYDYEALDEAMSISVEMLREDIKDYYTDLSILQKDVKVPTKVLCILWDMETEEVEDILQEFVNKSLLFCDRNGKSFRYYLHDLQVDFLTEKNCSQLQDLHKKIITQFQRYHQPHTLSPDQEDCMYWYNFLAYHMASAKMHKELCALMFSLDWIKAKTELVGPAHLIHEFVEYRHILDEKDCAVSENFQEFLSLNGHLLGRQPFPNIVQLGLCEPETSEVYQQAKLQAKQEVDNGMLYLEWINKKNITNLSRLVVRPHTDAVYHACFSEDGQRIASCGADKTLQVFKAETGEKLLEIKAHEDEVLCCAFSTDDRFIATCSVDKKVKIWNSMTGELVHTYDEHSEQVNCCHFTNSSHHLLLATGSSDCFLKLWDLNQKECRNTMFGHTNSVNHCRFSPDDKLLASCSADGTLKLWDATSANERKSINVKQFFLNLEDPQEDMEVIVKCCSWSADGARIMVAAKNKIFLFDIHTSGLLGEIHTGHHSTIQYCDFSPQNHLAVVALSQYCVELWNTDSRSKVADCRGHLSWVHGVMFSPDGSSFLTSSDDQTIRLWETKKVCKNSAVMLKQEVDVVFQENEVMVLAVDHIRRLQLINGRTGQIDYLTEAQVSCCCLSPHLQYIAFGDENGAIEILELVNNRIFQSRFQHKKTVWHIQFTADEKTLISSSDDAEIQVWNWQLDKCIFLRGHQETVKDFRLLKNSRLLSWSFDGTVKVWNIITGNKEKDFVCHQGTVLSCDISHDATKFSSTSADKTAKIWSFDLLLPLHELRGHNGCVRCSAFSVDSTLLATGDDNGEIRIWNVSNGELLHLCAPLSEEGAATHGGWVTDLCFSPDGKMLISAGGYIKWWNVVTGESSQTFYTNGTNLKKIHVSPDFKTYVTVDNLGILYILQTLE
#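 Assay system: Apoptosome proteins | Medium: pH 7.5 Hepes buffer with CHAPS, BSA, DTT | Also added: Cytochrome c and DEVD-Rh110 substrate | Times: 30 min plus 50 min, RT | Detection: Rhodamine 110 fluorescence at Ex 480/Em 540 nm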
# Mdm2-MdmX conf: confirmation of human Mdm2/MdmX interaction inhibitors; shares compounds with Mdm2-MdmX inh; Mdm2-MdmX binding, luminescent assay; inhibition, % at 8 µM; actives 55% (n = 10,000); in the data active means inhibition above about 40%
# FLuc counter: counter-screen for Mdm2/MdmX inhibitors: full-length luciferase | shares compounds with Mdm2-MdmX inh | SaOS-2 full-length luciferase counterscreen, luminescence | inhibition, % at 8 µM | actives 77% (n = 6,200) | AID 504607;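 active means mean inhibition at 8 µM reaching about 37%, which flags the compound as non-specific, limit read from the data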;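 further: p53-null SaOS-2 cells with luciferase driven by a doxycycline-inducible promoter; compound on cells about two nights before reading with doxycycline added after day one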
# * = called active by the depositor; . = not tested or not shown.
SMILES,UPR XBP1 act,Mdm2-MdmX inh,UBC13 polyUb,CHOP UPR activ,Apaf-1 inh,Mdm2-MdmX conf,FLuc counter
CC(C)C(=O)NNC(=O)c1c(O)c2ccccc2[nH]c1=O,-1,-12,4,1,-9,.,.
CC(/C=N/NC(=O)c1cc(-c2ccncc2)nc2ccccc12)=C\c1ccco1,22,63*,-22,0,18,62*,97*
O=C(NC12CC3CC(CC(C3)C1)C2)c1cccnc1Cl,-2,-12,3,4,0,.,.
Cc1cccc(N2CCN(S(=O)(=O)c3cc(-c4cc(C)no4)ccc3C)CC2C)c1 (stereo unspecified),-5,50*,8,-1,12,54*,38*
O=C(CN(Cc1ccccc1Cl)C(=O)c1csnn1)NCc1ccc2c(c1)OCO2,3,-13,0,3,7,.,.
Oc1ccc(/C=N/Nc2nccnc2Cl)c(O)c1,11,57*,-41,2,-8,73*,39*
CC1CCN(C(=O)CCC(=O)Nc2nnc(C(F)(F)F)s2)CC1,-1,-10,-7,3,7,.,.
Cc1ccc(OC/C(=N\O)C(C)(C)C)c([N+](=O)[O-])c1,0,-9,4,3,18,.,.
N#Cc1c(N)nc(Sc2ccc(Cl)cc2)c(C#N)c1-c1ccccc1Cl,-5,80*,39,1,-8,48*,51*
COc1ccc(-c2cc(C(=O)NCc3ccco3)c3ccccc3n2)cc1OC,1,-12,5,7,-12,.,.
CCn1ncc(CN2CCC(C(=O)Nc3cccc(-c4cccc(F)c4)c3)CC2)c1C,-4,33,18,1,15,.,.
O=C(NCC(=O)N1CCN(S(=O)(=O)c2ccccc2C(F)(F)F)CC1)c1sc2ccccc2c1Cl,6,57*,6,2,0,33,.
Cc1cc(-c2ccccc2)nc2cc(C(=O)N(Cc3ccccc3)Cc3ccccc3)nn12,10,51*,-1,0,23,1,.
O=C(CN1CCCC1)Nc1ccc(Oc2ccc(NC(=O)CN3CCCC3)cc2)cc1,-2,56*,1,2,7,53*,58*
CC(=O)c1nn(-c2cccc(Br)c2)cc1C(=O)c1ccc(Br)cc1,4,56*,2,2,7,-7,.
C=CCc1cccc(/C=N/NC(=O)C[n+]2ccccc2)c1O,-2,7,4,2,-1,.,.
Cc1cc(C)cc(C(=O)NC(CC(N)=O)c2ccc(N3CCN(C)CC3)c([N+](=O)[O-])c2)c1 (stereo unspecified),0,-12,-10,0,8,.,.
CCC(=O)NC(C)c1cc(Cl)c2cccnc2c1O (stereo unspecified),2,39,-15,0,-6,.,.
CN(C)CCNc1ccc(-c2nn(C)c(=O)c3ccccc23)cc1[N+](=O)[O-],-1,53*,-51,-2,-10,37,78*
O=c1[nH]c(C2CCN(S(=O)(=O)c3ccc4c(c3)OCCO4)CC2)nc2c1nnn2Cc1c(F)cccc1Cl,-2,56*,4,1,15,47*,59*
Cc1nn(Cc2ccccc2Cl)c2sc(C(=O)Nc3ccccc3N3CCOCC3)cc12,3,55*,2,-2,-2,61*,61*
Cc1ccc(S(=O)(=O)N(C)C[C@@H]2Oc3ccc(NS(C)(=O)=O)cc3CC(=O)N([C@H](C)CO)C[C@@H]2C)cc1,-1,-18,-13,4,4,.,.
O=C(Nc1ccc([N+](=O)[O-])cc1Cl)c1cc(Cl)ccc1O,-9,100*,-24,16,4,97*,51*
COc1ccc(NC(=O)CN(C)C(=O)/C=C/c2ccc(OCc3ccccc3)cc2)cc1,8,52*,-4,1,-1,22,.
CC(=O)N(C)c1ccc(NS(=O)(=O)c2cccc3nsnc23)cc1,-3,13,-2,0,1,.,.
SMILES,UPR XBP1 act,Mdm2-MdmX inh,UBC13 polyUb,CHOP UPR activ,Apaf-1 inh,Mdm2-MdmX conf,FLuc counter
CCOc1ccc(-n2c(C)c(C(=O)OC)c3cc(O)ccc32)cc1,0,46,21,1,-11,.,.
C/C(=N\NC(=O)Cc1ccc(Cl)cc1)c1ccccc1O,-3,57*,8,-1,9,44*,43*
Cc1ccc(N=C2N=C(N)c3ccccc32)cc1C,1,26,-4,3,6,.,.
Cc1cccc(/C=C/C(=O)c2cc(Br)ccc(=O)c2O)c1,-5,54*,-35,1,7,36,73*
C=CCc1cccc(/C=N/NC(=O)CCC(=O)Nc2ccc(F)cc2)c1O,-3,71*,-10,-2,-5,64*,17
N#CC1=C(N)N2C(=C(C#N)C13CCN(Cc1ccccc1)CC3)Nc1ccccc12,1,-14,-10,-1,1,.,.
Cc1cc(/C=N/Nc2ncnc(N)c2[N+](=O)[O-])c(C)n1-c1ccccc1,-7,65*,-60,-11,-12,70*,54*
Cn1nc(C(=O)OCC(=O)Nc2ccccc2[N+](=O)[O-])c2ccccc2c1=O,0,-30,-16,3,13,.,.
Cc1ccc(/C(=N\O)c2oc3c(C)c4oc(=O)cc(C)c4cc3c2C)cc1,19,74*,-3,6,24,30,.
CN(C)c1cccc(/C=C(\C#N)c2ccccc2)c1,10,-42,3,4,13,.,.
OCCN1CCN(c2ncnc3c2c(-c2ccccc2)cn3-c2ccc(Br)cc2)CC1,10,55*,18,3,14,24,.
C=CC[C@H](CC(=O)N(CCO)Cc1ccccc1)C(=O)N[C@H](COC(=O)[C@@H](CC=C)Cc1ccc(F)cc1)Cc1ccccc1,0,71*,1,10,22,27,.

# Screening data from PubChem BioAssay.
